# From article PMC7004075 (Clinical Pharmacology in Drug Development, 2019)
# Tests used:
# [1] = system: plasma glucose in patients with T2DM; experiment: Plasma glucose pharmacodynamics, Cohort 2; format: in vivo, human
# Method in brief: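 Dosing was before each of 2 ADA meals set 4, 5 or 6 h apart and eaten within 30 min. Blood was taken predose and 10–180 min postdose. Baseline-adjusted glucose AUC0‑180min and Cmin were analysed by a mixed-effects model (sequence, period, treatment; patient-within-sequence random).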
# patients with T2DM = experiment: Safety and tolerability; format: in vivo, human; details: for overall safety and tolerability: patients with T2DM, different dosing conditions
# [2] = Plasma insulin tregopil pharmacokinetics, Cohort 2; format: in vivo, human; details: for plasma insulin tregopil Cmax, mean ± SD / plasma insulin tregopil AUC0-180min, mean ± SD: 30 mg oral
# [3] = system: plasma glucose in patients with T2DM; experiment: Plasma glucose pharmacodynamics, Cohort 1; format: in vivo, human
# [4] = system: endogenous glucose production, nonhepatic glucose uptake; details: peripheral administration at 1.8 pmol/kg/min, preclinical; cited from earlier work
# [5] = Cohort 2, 5-hour between-meal interval, afternoon dose
# [6] = Cohort 2, 5-hour between-meal interval, morning dose
substance,measurement,setting,value
insulin tregopil: PEGylated recombinant human insulin with a single methoxy-triethylene-glycol-propionyl unit on the Lys-β29-amino group; oral tablets,intrasubject variability for the baseline-adjusted PD response Cmin,"[1]; Cohort 2, insulin tregopil groups (placebo 9.16%)",11.61%
same,intrasubject variability for the baseline-adjusted PD response AUC0-180mins,"[1]; Cohort 2, insulin tregopil groups (placebo 9.17%)",8.41%
same,events of hypoglycemia,patients with T2DM; Cohort 1,4 events
same,events of hypoglycemia,"patients with T2DM; Cohort 1, 30 minute premeal dosing time group",3 events
same,events of hypoglycemia,"patients with T2DM; Cohort 2, all in the afternoon",5 events
same,events of hypoglycemia,patients with T2DM; all cohorts,43 events
same,hypoglycemic events mild in severity,patients with T2DM; all cohorts,83.7%
same,patient discontinuations from the study due to AEs,patients with T2DM; all cohorts,no patient discontinuations
same,duration of hypoglycemic symptoms,patients with T2DM; generally,approximately 30 minutes
same,overall safety and tolerability,patients with T2DM,safe and well tolerated
same,overall safety and tolerability,patients with T2DM; listed as Insulin tregopil,well tolerated
same,intersubject variability of plasma insulin tregopil AUC0-180mins,[2]; Cohort 2,144.0%
same,intersubject variability of plasma insulin tregopil Cmax,[2]; Cohort 2,124.7%
same,intrasubject variability of plasma insulin tregopil Cmax,[2]; Cohort 2,64.7%
same,"plasma insulin tregopil Cmax, mean ± SD","[2]; Cohort 2, 4-hour between-meal interval, afternoon dose",6760 ± 7680 µg/mL
same,"plasma insulin tregopil Cmax, mean ± SD","[2]; Cohort 2, 4-hour between-meal interval, morning dose",11330 ± 9870 µg/mL
same,"plasma insulin tregopil AUC0-180min, mean ± SD",[2]; [5],209.27 ± 186.61 mg·min/mL
same,"plasma insulin tregopil Cmax, mean ± SD",[2]; [5],7139 ± 5691 µg/mL
same,"plasma insulin tregopil AUC0-180min, mean ± SD",[2]; [6],320.60 ± 196.340 mg·min/mL
same,"plasma insulin tregopil Cmax, mean ± SD",[2]; [6],10140 ± 5310 µg/mL
same,"plasma insulin tregopil Cmax, mean ± SD","[2]; Cohort 2, 6-hour between-meal interval, morning dose (first value)",11320 ± 8730 µg/mL
same,"2-hour postprandial glucose (PPG), higher than the premeal levels","[3]; Cohort 1, 10 minute premeal group (placebo 55%)",36%
same,"2-hour postprandial glucose (PPG), higher than the premeal levels","[3]; Cohort 1, 20 minute premeal group (placebo 55%)",55%
same,"2-hour postprandial glucose (PPG), higher than the premeal levels","[3]; Cohort 1, 30 minute premeal group (placebo 55%)",77%
same,duration of glucose-lowering action,"[3]; oral, patients with T2DM",approximately 2 hours
human insulin: human insulin infused into portal vein or peripherally in preclinical studies,increase in plasma insulin levels in the peripheral artery,[4],2 fold
